Assay results as given in PMC12591375 (British journal of pharmacology, 2022).
Where two headings read alike, the source gives them in different places. Marks after values point to notes of the source that are not given here.

Key:
[1] = system: endogenous GRK2/3; assay type: cell-based, human; conditions: 30-μM compound 101, 30 min
Summary of the method: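 HEK 293 cells PEI-transfected with mem-Citrine-SH3, Rluc8-β-arrestin 2, HA-hCB2 and empty vector, then replated on PDL. Equilibrated ~30 min in phenol red-free DMEM with 1 mg/mL fatty acid-free BSA and 10 mM HEPES, then given 30 µM test compound or vehicle for 30 min.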

[2] = molecular target: T1, CB2 (Homo sapiens, UniProt P34972, Q63R); assay: β-arrestin 2 translocation real-time BRET assay, wild-type CB2; assay type: cell-based; conditions: pEC50, β-arrestin 2 translocation to CB2, HEK 293 cells, mock (no GRK), Table 2
[3] = molecular target: T1, CB2; assay: β-arrestin 1 translocation real-time BRET assay; assay type: cell-based; conditions: pEC50, β-arrestin 1 translocation to CB2, HEK 293 cells
[4] = molecular target: T1, CB2; assay: β-arrestin 2 translocation real-time BRET assay, wild-type CB2; assay type: cell-based; conditions: for Span, β-arrestin 2 translocation to CB2: HEK 293 cells
[5] = molecular target: T1, CB2; assay: β-arrestin 1 translocation real-time BRET assay; assay type: cell-based; conditions: HEK 293 cells

T1 sequence (P34972 whole entry Q63R): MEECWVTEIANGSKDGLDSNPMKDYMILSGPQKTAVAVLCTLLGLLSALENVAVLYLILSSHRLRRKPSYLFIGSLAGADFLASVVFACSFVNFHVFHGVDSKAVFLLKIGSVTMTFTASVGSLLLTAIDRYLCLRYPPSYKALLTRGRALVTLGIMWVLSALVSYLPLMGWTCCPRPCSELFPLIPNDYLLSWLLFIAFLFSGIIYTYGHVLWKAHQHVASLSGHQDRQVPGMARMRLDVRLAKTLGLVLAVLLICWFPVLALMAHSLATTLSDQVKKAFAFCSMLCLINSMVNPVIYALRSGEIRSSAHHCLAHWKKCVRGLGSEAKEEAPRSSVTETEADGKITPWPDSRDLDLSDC

## Cn1c(CNc2cccc(C(=O)NCc3ccccc3C(F)(F)F)c2)nnc1-c1ccncc1 [compound 101]
[1]; stimulation with 1-μM AMB-FUBINACA
  reduction of β-arrestin 2 translocation to CB2: approximately 15%
[1]; stimulation with 10-μM CP55940
  reduction of β-arrestin 2 translocation to CB2: approximately 15%
[1]; stimulation with […] 2-AG
  reduction of β-arrestin 2 translocation to CB2: approximately 15%

## CCCCC/C=C\C/C=C\C/C=C\C/C=C\CCCC(=O)OC(CO)CO [2-AG, 2-Arachidonoylglycerol]
[2]
  EC50: 2.29 µM
[3]; coexpression of GRK1
  EC50: 3.24 µM
[3]; coexpression of GRK2
  EC50: 2.29 µM
[3]; coexpression of GRK3
  EC50: 2 µM
[3]; coexpression of GRK4
  EC50: 2.88 µM
[3]; coexpression of GRK5
  EC50: 3.63 µM
[3]; coexpression of GRK6
  EC50: 3.31 µM
[3]; mock (no GRK)
  EC50: 3.55 µM
[4]; coexpression of GRK1, Table 2
  Span, β-arrestin 2 translocation to CB2: 198.6 (8.08) ΔBRET.s
[4]; coexpression of GRK2, Table 2
  Span, β-arrestin 2 translocation to CB2: 165.5 (10.92) ^* ΔBRET.s
[4]; coexpression of GRK3, Table 2
  Span, β-arrestin 2 translocation to CB2: 164.7 (9.83) ^* ΔBRET.s
[4]; coexpression of GRK4, Table 2
  Span, β-arrestin 2 translocation to CB2: 191.3 (6.31) ΔBRET.s
[4]; coexpression of GRK5, Table 2
  Span, β-arrestin 2 translocation to CB2: 157.1 (4.07) ^* ΔBRET.s
[4]; coexpression of GRK6, Table 2
  Span, β-arrestin 2 translocation to CB2: 158.6 (6.39) ^* ΔBRET.s
[4]; mock (no GRK), Table 2
  Span, β-arrestin 2 translocation to CB2: 204.9 (14.67) ΔBRET.s
[4]; coexpression of GRK2, GRK3 and GRK5 versus mock
  lowering of efficacy of β-arrestin 2 translocation by GRK coexpression: 10–20%
[5]; coexpression of GRK1
  Span, β-arrestin 1 translocation to CB2: 83.57 (2.82) ^* ΔBRET.s
[5]; coexpression of GRK2
  Span, β-arrestin 1 translocation to CB2: 71.73 (3.39) ^* ΔBRET.s
[5]; coexpression of GRK3
  Span, β-arrestin 1 translocation to CB2: 68.57 (2.99) ^* ΔBRET.s
[5]; coexpression of GRK4
  Span, β-arrestin 1 translocation to CB2: 62.00 (2.72) ΔBRET.s
[5]; coexpression of GRK5
  Span, β-arrestin 1 translocation to CB2: 65.96 (1.69) ^* ΔBRET.s
[5]; coexpression of GRK6
  Span, β-arrestin 1 translocation to CB2: 74.27 (4.00) ^* ΔBRET.s
[5]; mock (no GRK)
  Span, β-arrestin 1 translocation to CB2: 56.14 (1.52) ΔBRET.s
